Structures are written as SMILES. The source made the active and inactive calls. The calls are words filed in the database; no cut-off is given here.

One test has as its system HL-60. Nature of the test: Concentration required for 50% inhibition of differentiation-inducing activity against human promyelocytic leukemia cell line HL-60; IA is inactive. Type of test: functional, cell-based.
Settings: not given
Put shortly:
(§1)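 HL-60 cells kept in suspension in RPMI1640 with 5% FCS plus penicillin G/streptomycin, 37 °C, 5% CO2. Seeded near 8 × 10^4 cells/mL, compound added from 0.2 mM ethanol stock (final ethanol below 0.5%), 4-day incubation. Differentiation by NBT reduction (20 min, 37 °C, 0.2% NBT with TPA), formazan-positive cells counted on ≥200 cells; ED50 taken from NBT data; retinoic acid run concurrently.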
For the compound `CC1=C(/C=C/C(C)=C/C=C/C(C)=C(/C(=O)O)C(C)C)C(C)(C)CCC1`, the ED50 result was “inactive”.

With `CC1=C(/C=C/C(C)=C/C=C/C(C)=C(\C(=O)O)C(C)C)C(C)(C)CCC1`, the ED50 entry was “inactive”.

A further test concerns HL-60. In words: Concentration required for 50% inhibition of differentiation-inducing activity against human promyelocytic leukemia cell line HL-60. The settings on record: read-out: ED50 (the source's name). Type of test: functional. An outline of the steps:
as §1
Regarding `CC\C(C(=O)O)=C(C)/C=C/C=C(C)/C=C/C1=C(C)CCCC1(C)C`, the EC50 was found to be 680 nM.

Consider `CC1=C(/C=C/C(C)=C/C=C/C(C)=C/C(=O)O)C(C)(C)CCC1` [TRETINOIN], for which the EC50 was 2.4 nM.

For the compound `CC1=C(/C=C/C(C)=C/C=C/C(C)=C(/C)C(=O)O)C(C)(C)CCC1`, the EC50 is 63 nM.

Regarding `CC1=C(/C=C/C(C)=C/C=C/C(C)=C\C(=O)O)C(C)(C)CCC1` [ISOTRETINOIN], the EC50 came out at 5.9 nM.

On to `C=C(/C=C/C=C(C)/C=C/C1=C(C)CCCC1(C)C)C(C)(C)C(=O)O`, for which the EC50 was greater than 1000 nM.

Consider `CC1=C(/C=C/C(C)=C/C=C/C(C)=C(\C)C(=O)O)C(C)(C)CCC1`, for which the EC50 is 13 nM.

`C=C(/C=C/C=C(C)/C=C/C1=C(C)CCCC1(C)C)C(C)C(=O)O` (stereo not given): the EC50 turned out to be 55.1 nM.

Take `C=C(/C=C/C=C(C)/C=C/C1=C(C)CCCC1(C)C)CC(=O)O`: the EC50 came out at 52 nM.

Values taken from ChEMBL document CHEMBL1126207, “Base-catalyzed isomerization of retinoic acid. Synthesis and differentiation-inducing activities of 14-alkylated all-trans-, 13-cis-, and 20,14-retro-retinoic acids” (1992).
